Laboratory results from ChEMBL document CHEMBL4130549, “Synthesis and bioactivities study of new antibacterial peptide mimics: The dialkyl cationic amphiphiles” (Eur J Med Chem, 2018).
The source made the active and inactive calls. The rule behind the calls is not given here.

Key:
[1] = test system: Staphylococcus aureus; test: Antibacterial activity against Staphylococcus aureus ATCC 29213 after 16 to 20 hrs by broth microdilution method; assay type: functional
Procedure, shortened: (§1)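 CLSI broth microdilution in cation-adjusted Mueller-Hinton broth. A 4-6 h culture was diluted to about 10⁶ CFU/mL and mixed 1:1 with twofold compound dilutions (256–0.5 µg/mL before mixing) prepared from aqueous stocks. Plates were incubated at 37 °C for 16-20 h. Each concentration was tested in duplicate, and the experiment was repeated at least twice.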

[2] = test system: Staphylococcus aureus; test: Antibacterial activity against methicillin-resistant Staphylococcus aureus isolate M4 after 16 to 20 hrs by broth microdilution method; assay type: functional; procedure, shortened: as §1
[3] = test system: Klebsiella pneumoniae; test: Antibacterial activity against carbapenemase-producing Klebsiella pneumoniae isolate K9 after 16 to 20 hrs by broth microdilution method; assay type: functional
Procedure, shortened: (§2)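 Broth microdilution per CLSI in cation-adjusted Mueller-Hinton broth; 4-6 h cultures (~10⁸ CFU/mL) diluted to ~10⁶ CFU/mL and mixed 1:1 with twofold dilutions of water-dissolved compound (256 to 0.5 µg/mL). Incubated 16-20 h at 37 °C; MIC read visually. Each concentration run in duplicate, whole experiment repeated at least twice. MRSA, KPC and NDM-1 strains were clinical isolates.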

[4] = test system: Staphylococcus aureus; test: Antibacterial activity against methicillin-resistant Staphylococcus aureus isolate M1 after 16 to 20 hrs by broth microdilution method; assay type: functional; procedure, shortened: as §1
[5] = test system: Enterobacteriaceae; test: Antibacterial activity against NDM-1-producing Enterobacteriaceae isolate N3 after 16 to 20 hrs by broth microdilution method; assay type: functional; procedure, shortened: as §2
[6] = test system: Enterobacteriaceae; test: Antibacterial activity against NDM-1-producing Enterobacteriaceae isolate N6 after 16 to 20 hrs by broth microdilution method; assay type: functional; procedure, shortened: as §2
[7] = test system: Staphylococcus aureus; test: Bactericidal activity against Staphylococcus aureus after 20 to 24 hrs using compounds preincubated with 50% plasma for 3 to 6 hrs by broth microdilution method
[8] = test system: Klebsiella pneumoniae; test: Antibacterial activity against carbapenemase-producing Klebsiella pneumoniae isolate K7 after 16 to 20 hrs by broth microdilution method; assay type: functional; procedure, shortened: as §2
[9] = test system: Escherichia coli; test: Induction of cytoplasmic membrane depolarization in Escherichia coli ATCC 25922 at 20 ug/ml measured every 2 mins for 12 mins by diSC35 staining based fluorescence assay; assay type: functional, organism-based
Procedure, shortened: (§3)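 Mid-log cells (4–6 h) pelleted, washed and resuspended (~10^8 CFU/mL) in PBS for S. aureus, or in 5 mM HEPES, 5 mM glucose and 100 mM KCl (1:1:1) for E. coli. Preloaded with diSC35 (10 µM, 50 µL), 30 min for S. aureus and 40 min plus EDTA (200 µM, 50 µL) for E. coli. Baseline read 8 min (ex 622/em 670 nm), then compound added to 20 µg/mL final and read every 2 min for 12 min. Water control.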

[10] = test system: Staphylococcus aureus; test: Antibacterial activity against methicillin-resistant Staphylococcus aureus isolate M8 after 16 to 20 hrs by broth microdilution method; assay type: functional; procedure, shortened: as §1
[11] = test system: Salmonella enterica; test: Antibacterial activity against Salmonella enterica after 16 to 20 hrs by broth microdilution method; assay type: functional; procedure, shortened: as §2
[12] = test system: Enterobacteriaceae; test: Antibacterial activity against NDM-1-producing Enterobacteriaceae isolate N10 after 16 to 20 hrs by broth microdilution method; assay type: functional; procedure, shortened: as §2
[13] = test system: Staphylococcus aureus; test: Antibacterial activity against methicillin-resistant Staphylococcus aureus isolate M6 after 16 to 20 hrs by broth microdilution method; assay type: functional; procedure, shortened: as §1
[14] = test system: Staphylococcus aureus; test: Bactericidal activity against methicillin-resistant Staphylococcus aureus after 20 to 24 hrs by broth microdilution method; assay type: functional
Procedure, shortened: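 For MBC, 20 µL from wells of the broth microdilution MIC plate showing little or no turbidity was plated on agar and incubated 20-24 h at 37 °C. MBC was the lowest concentration giving no colonies.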

[15] = test system: Escherichia coli; test: Induction of inner membrane permeabilization in Escherichia coli ATCC 25922 at 20 ug/ml measured every 2 mins for 12 mins by propidium iodide staining based fluorescence assay; assay type: functional, organism-based
Procedure, shortened: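 Mid-log cells (~10^8 CFU/mL) pre-incubated with propidium iodide (10 µM, 50 µL), 30 min for S. aureus and 40 min for E. coli. Fluorescence (ex 535/em 617 nm) read for 8 min, then compound added to 20 µg/mL final and monitored every 2 min for 12 min. Water-treated control.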

[16] = test system: Enterobacteriaceae; test: Antibacterial activity against NDM-1-producing Enterobacteriaceae isolate N8 after 16 to 20 hrs by broth microdilution method; assay type: functional; procedure, shortened: as §2
[17] = test system: Enterobacteriaceae; test: Antibacterial activity against NDM-1-producing Enterobacteriaceae isolate N2 after 16 to 20 hrs by broth microdilution method; assay type: functional; procedure, shortened: as §2
[18] = test system: Klebsiella pneumoniae; test: Antibacterial activity against carbapenemase-producing Klebsiella pneumoniae isolate K5 after 16 to 20 hrs by broth microdilution method; assay type: functional; procedure, shortened: as §2
[19] = test system: Enterobacteriaceae; test: Antibacterial activity against NDM-1-producing Enterobacteriaceae isolate N9 after 16 to 20 hrs by broth microdilution method; assay type: functional; procedure, shortened: as §2
[20] = test system: Staphylococcus aureus; test: Induction of cytoplasmic membrane depolarization in Staphylococcus aureus ATCC 29213 at 20 ug/ml measured every 2 mins for 12 mins by diSC35 staining based fluorescence assay; assay type: functional, organism-based; procedure, shortened: as §3
[21] = test system: Klebsiella pneumoniae; test: Antibacterial activity against carbapenemase-producing Klebsiella pneumoniae isolate K10 after 16 to 20 hrs by broth microdilution method; assay type: functional; procedure, shortened: as §2
[22] = test system: Enterobacteriaceae; test: Antibacterial activity against NDM-1-producing Enterobacteriaceae isolate N7 after 16 to 20 hrs by broth microdilution method; assay type: functional; procedure, shortened: as §2
[23] = test system: Klebsiella pneumoniae; test: Antibacterial activity against carbapenemase-producing Klebsiella pneumoniae isolate K2 after 16 to 20 hrs by broth microdilution method; assay type: functional; procedure, shortened: as §2
[24] = test system: Staphylococcus aureus; test: Antibacterial activity against methicillin-resistant Staphylococcus aureus isolate M7 after 16 to 20 hrs by broth microdilution method; assay type: functional; procedure, shortened: as §1
[25] = test system: Klebsiella pneumoniae; test: Antibacterial activity against carbapenemase-producing Klebsiella pneumoniae isolate K8 after 16 to 20 hrs by broth microdilution method; assay type: functional; procedure, shortened: as §2
[26] = test system: Staphylococcus aureus; test: Antibacterial activity against methicillin-resistant Staphylococcus aureus isolate M5 after 16 to 20 hrs by broth microdilution method; assay type: functional; procedure, shortened: as §1
[27] = test system: Klebsiella pneumoniae; test: Antibacterial activity against carbapenemase-producing Klebsiella pneumoniae isolate K1 after 16 to 20 hrs by broth microdilution method; assay type: functional; procedure, shortened: as §2
[28] = test system: Klebsiella pneumoniae; test: Antibacterial activity against carbapenemase-producing Klebsiella pneumoniae after 16 to 20 hrs by broth microdilution method; assay type: functional; procedure, shortened: as §2
[29] = test system: Enterobacteriaceae; test: Antibacterial activity against NDM-1-producing Enterobacteriaceae isolate N5 after 16 to 20 hrs by broth microdilution method; assay type: functional; procedure, shortened: as §2
[30] = test system: Staphylococcus aureus; test: Ratio of MBC for methicillin-resistant Staphylococcus aureus in presence of 50% plasma to MBC for methicillin-resistant Staphylococcus aureus; assay type: functional
Procedure, shortened: (§4)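 MRSA at 10⁵ CFU/mL in 50% Mueller-Hinton broth plus 50% sheep serum, plasma or defibrinated whole blood. Serum and plasma were separated by centrifugation at 3,500 rpm for 10 min. Aqueous compound dilutions (512–4 µg/mL before mixing) were combined 1:3 with the suspension and incubated 20-24 h at 37 °C. Wells were plated on Mueller-Hinton agar for a further 20-24 h; MBC was taken as no colonies.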

[31] = test system: Klebsiella pneumoniae; test: Antibacterial activity against carbapenemase-producing Klebsiella pneumoniae isolate K4 after 16 to 20 hrs by broth microdilution method; assay type: functional; procedure, shortened: as §2
[32] = test system: Enterobacteriaceae; test: Antibacterial activity against NDM-1-producing Enterobacteriaceae isolate N4 after 16 to 20 hrs by broth microdilution method; assay type: functional; procedure, shortened: as §2
[33] = test system: Enterococcus faecalis; test: Antibacterial activity against Enterococcus faecalis after 16 to 20 hrs by broth microdilution method; assay type: functional; procedure, shortened: as §2
[34] = test system: Klebsiella pneumoniae; test: Antibacterial activity against carbapenemase-producing Klebsiella pneumoniae isolate K6 after 16 to 20 hrs by broth microdilution method; assay type: functional; procedure, shortened: as §2
[35] = test system: Staphylococcus aureus; test: Ratio of MBC for methicillin-resistant Staphylococcus aureus in presence of 50% serum to MBC for methicillin-resistant Staphylococcus aureus; assay type: functional; procedure, shortened: as §4

Row | Structure (SMILES) | MIC [1] | MIC [2] | MIC [3] | MIC [4] | MIC [5] | MIC [6] | MBC [7] | MIC [8] | Activity [9] | MIC [10] | MIC [11] | MIC [12] | MIC [13] | MBC [14] | Activity [15] | MIC [16] | MIC [17] | MIC [18] | MIC [19] | Activity [20] | further results
1 | CCCCCCCCN(CCCCCCCC)C(=O)[C@@H](N)CCCCN.Cl.Cl | 2 µg/mL | 1 µg/mL | 2 µg/mL | 1 µg/mL | 8 µg/mL | 4 µg/mL | 16 µg/mL | 2 µg/mL | Active | 1 µg/mL | 4 µg/mL | 8 µg/mL | 0.5 µg/mL | 4 to 8 µg/mL | Active | 8 µg/mL | 8 µg/mL | 2 µg/mL | 8 µg/mL | Active | MIC [21]: 2 µg/mL; MIC [22]: 8 µg/mL; MIC [23]: 2 µg/mL; MIC [24]: 0.5 µg/mL; MIC [25]: 1 µg/mL; MIC [26]: 1 µg/mL; MIC [27]: 2 µg/mL; MIC [28]: 1 µg/mL; MIC [29]: 4 µg/mL; Ratio [30]: 2 - 4; MIC [31]: 2 µg/mL; MIC [32]: 8 µg/mL; MIC [33]: 2 µg/mL; MIC [34]: 2 µg/mL; Ratio [35]: 1 - 2
2 | CCCCCCCCCCN(CCCCCCCCCC)C(=O)[C@@H](N)CCCN=C(N)N.Cl.Cl.Cl | 2 µg/mL | 2 µg/mL | 4 µg/mL | 2 µg/mL | 4 µg/mL | 4 µg/mL | 16 µg/mL | 4 µg/mL | Active | 2 µg/mL | 4 µg/mL | 8 µg/mL | 2 µg/mL | 4 to 8 µg/mL | Active | 4 µg/mL | 4 µg/mL | 4 µg/mL | 8 µg/mL | Active | MIC [21]: 4 µg/mL; MIC [22]: 4 µg/mL; MIC [23]: 4 µg/mL; MIC [24]: 2 µg/mL; MIC [25]: 4 µg/mL; MIC [26]: 2 µg/mL; MIC [27]: 4 µg/mL; MIC [28]: 4 µg/mL; MIC [29]: 4 µg/mL; Ratio [30]: 2 - 4; MIC [31]: 4 µg/mL; MIC [32]: 4 µg/mL; MIC [33]: 2 µg/mL; MIC [34]: 4 µg/mL; Ratio [35]: 1 - 2
